Measured values: PubChem BioAssay
Activity calls are given as the source filed them.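 The calls were made as follows, unless noted: active = viability loss from added drug above about 55%, and viability with drug at most 40%, in both replicates (limit read from the data, passing the limit was not always enough); inconclusive = both conditions met in only one replicate; inactive = neither replicate meets both conditions.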

Tests used:
[1] = reducers of endogenous Her2 protein level, primary screen, SKBR3 breast tumor cells, AlphaScreen, ATP viability (AID 461;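 active = Her2 level under about 52% in both replicate screens, with viability over 70% of control, limit read from the data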;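 as to Her2 level: lower value means less Her2 protein in the cells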;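 as to viability: percent of carrier control wells set as 100% viability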); details: 18-24 h, measured here: SKBR3 viability, ATP luminescence, at 10 µM
[2] = molecular target: Receptor tyrosine-protein kinase erbB-2 (Homo sapiens) (UniProt P04626); test: as above; details: 18-24 h, at 10 µM, stronger effect = lower value
Chain of Receptor tyrosine-protein kinase erbB-2 (Homo sapiens) (P04626 whole entry, looked up): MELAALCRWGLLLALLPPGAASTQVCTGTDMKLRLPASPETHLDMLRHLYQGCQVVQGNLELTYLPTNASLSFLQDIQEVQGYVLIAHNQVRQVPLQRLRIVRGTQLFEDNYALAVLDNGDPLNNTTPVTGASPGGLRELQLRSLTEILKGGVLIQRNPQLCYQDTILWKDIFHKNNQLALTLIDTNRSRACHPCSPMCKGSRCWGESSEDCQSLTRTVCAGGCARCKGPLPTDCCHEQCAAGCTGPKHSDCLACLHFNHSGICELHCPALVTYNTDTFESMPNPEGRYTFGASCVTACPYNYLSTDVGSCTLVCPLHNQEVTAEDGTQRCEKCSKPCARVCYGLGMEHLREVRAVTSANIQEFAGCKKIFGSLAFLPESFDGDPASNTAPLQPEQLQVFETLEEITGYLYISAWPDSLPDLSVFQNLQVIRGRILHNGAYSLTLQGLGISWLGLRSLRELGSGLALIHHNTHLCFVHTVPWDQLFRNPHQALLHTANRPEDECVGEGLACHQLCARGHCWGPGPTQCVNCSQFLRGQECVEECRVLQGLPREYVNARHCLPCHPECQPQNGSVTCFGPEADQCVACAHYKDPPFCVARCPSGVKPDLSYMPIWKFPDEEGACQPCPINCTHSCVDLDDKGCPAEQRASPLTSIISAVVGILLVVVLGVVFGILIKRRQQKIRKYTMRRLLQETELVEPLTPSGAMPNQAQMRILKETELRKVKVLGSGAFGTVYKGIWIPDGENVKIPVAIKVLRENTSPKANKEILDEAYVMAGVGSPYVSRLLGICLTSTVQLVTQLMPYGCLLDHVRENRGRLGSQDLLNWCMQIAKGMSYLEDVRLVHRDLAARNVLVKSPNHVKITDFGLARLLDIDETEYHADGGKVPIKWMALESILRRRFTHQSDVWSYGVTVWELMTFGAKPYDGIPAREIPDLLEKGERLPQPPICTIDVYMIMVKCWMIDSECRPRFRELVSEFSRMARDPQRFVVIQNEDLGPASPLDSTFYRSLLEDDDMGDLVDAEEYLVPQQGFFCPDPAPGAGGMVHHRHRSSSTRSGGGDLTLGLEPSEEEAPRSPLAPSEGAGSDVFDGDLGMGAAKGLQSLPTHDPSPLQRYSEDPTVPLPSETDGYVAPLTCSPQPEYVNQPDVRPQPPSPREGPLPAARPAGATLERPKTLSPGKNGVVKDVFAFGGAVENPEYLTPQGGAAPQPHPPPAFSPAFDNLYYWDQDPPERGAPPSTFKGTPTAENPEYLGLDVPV

[3] = SK-BR-3 cell growth inhibitors, pilot screen, 24 h, human (AID 572;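 active = viability at or below 10% of carrier control in both of two separate runs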;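 also: compound exposure lasted between 18 and 24 h rather than exactly 24 h; 100% = carrier-treated control wells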); details: SK-BR-3 viability, CellTiter-Glo luminescence, at 10 µM, stronger effect = lower value
[4] = HUVEC growth inhibition – cell-based, human, primary screen (AID 575;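 active = viability at or below 30% in both replicate assays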;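 also: 100% = median of untreated cell wells with 0.1% DMSO on each plate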); details: HUVEC proliferation, CellTiter-Glo luminescence, 72 h; at 10 µM; stronger effect = lower value
Summary of the method: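 Test system: HUVEC primary cells. Quantity: 1250 endothelial cells in each well. Dosing: single-point 10 µM, DMSO 0.1% final. Incubation: 72 h treatment at 37 °C. Measured by: CTG luminescence. Control set: DMSO cell controls and MePR drug controls. Plate: collagen-coated 384-well format.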

[5] = growth inhibitors of H69AR lung tumor, primary screen, human, duplicate replicates (AID 580;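 active = viability at or under a set limit in both replicates, limit being median viability minus 3 SD, cut at about 48% in these data, passing the limit was not always enough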;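 also: 100% = mean luminescence of untreated wells and 0% = no signal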); details: H69AR lung tumor cells viability, ATP luminescence, 72 h; at 10 µM; stronger effect = lower value
[6] = reversal of MRP1-mediated doxorubicin resistance, pilot screen, H69AR cells, doxorubicin co-treatment (AID 601); details: CellTiter-Glo, 72 h, at 10 µM; for differential viability (reversal): stronger effect = higher value
[7] = 384-well plate pilot, post-Golgi transport modulator project, inhibition of yeast transport mutant growth (AID 636; in the data active = inhibition above about 31%); details: absorbance 615 nm, about 18 h, stronger effect = higher value
[8] = growth suppression of yeast trafficking mutant, preliminary HTS, modulators of trafficking downstream of Golgi apparatus project, 1536-format plate, OD 615 nm (AID 637; in the data active = inhibition above about 30%); details: yeast transport mutant growth, absorbance 615 nm, 18 h; stronger effect = higher value
[9] = H69AR cells + 2 uM doxorubicin, measured here: viability with 2 uM doxorubicin, stronger effect = lower value
[10] = H69AR cells, compound alone cytotoxicity

Compound	viability [1] [%]	Her2 level [2]	viability [3]	viability [4]	viability [5]	differential viability (reversal) ([6]; H69AR cells + 2 uM doxorubicin)	viability [6, 9] [%]	viability [6, 10] [%]	inhibition [7]	inhibition [8]
O=C(Nc1cccnc1)c1cccc(NC(=O)c2ccco2)c1	97.5	85% (inactive)	97.5% (inactive)	94.4% (inactive)	89.9% (inactive)	0.575% (inactive)	89.3	89.9	-1.56% (inactive)	4.1% (inactive)
O=C(OCC(=O)c1cccs1)C1=COCCO1	89	102% (inactive)	89% (inactive)	91.6% (inactive)	89.1% (inactive)	1.52% (inactive)	87.6	89.1	-0.38% (inactive)	-1% (inactive)
Cn1c(SCC(=O)Nc2ccc3c(c2)OCO3)nnc1-c1cnccn1	106	82.5% (inactive)	106% (inactive)	93.5% (inactive)	94.6% (inactive)	6.5% (inactive)	88.1	94.6	-6.05% (inactive)	2.33% (inactive)
CC(=O)c1cc2c(=O)c3cc(C)ccc3oc2nc1C	102	72.5% (inactive)	102% (inactive)	68.4% (inactive)	72.5% (inactive)	-7.35% (inactive)	79.9	72.5	-2.89% (inactive)	-1.43% (inactive)
CCOc1ccc2[nH]c(=O)c(CN(Cc3nnnn3CCc3ccccc3)CC3CCCO3)cc2c1 (stereo not given)	78.5	89% (inactive)	78.5% (inactive)	90.6% (inactive)	78.7% (inactive)	21.2% (inactive)	57.5	78.7	-5.34% (inactive)	-11.6% (inactive)
CSCC[C@@H](Nc1nc(-c2ccccc2)nc2c1oc1ccccc12)C(=O)O	91	75% (inactive)	91% (inactive)	84.2% (inactive)	93.8% (inactive)	-1.28% (inactive)	95.1	93.8	-7.43% (inactive)	-0.82% (inactive)
CCn1cc(C(=O)NCCCOC)c(=O)c2cc(S(=O)(=O)N(C)C3CCCCC3)ccc21	87	114% (inactive)	87% (inactive)	101% (inactive)	90.8% (inactive)	-13% (inactive)	104	90.8	-0.9% (inactive)	-5.33% (inactive)
CC1=Nn2c(nnc2-c2cc(-c3ccccc3)n[nH]2)SC1	97.5	78% (inactive)	97.5% (inactive)	94.3% (inactive)	91.4% (inactive)	7.02% (inactive)	84.4	91.4	-3.47% (inactive)	7.05% (inactive)
O=C(Cn1nnc(-c2ccc(CN3CCOCC3)cc2)n1)NC1CCCCC1	108	104% (inactive)	108% (inactive)	106% (inactive)	101% (inactive)	4.09% (inactive)	97.1	101	-5.73% (inactive)	3.28% (inactive)
Cc1ccc(Cc2c(C)nc3c(C(=O)O)cnn3c2C)cc1	93.5	114% (inactive)	93.5% (inactive)	85.5% (inactive)	91.9% (inactive)	-10.4% (inactive)	102	91.9	-4.34% (inactive)	-5.17% (inactive)
COc1ccccc1N1CCN(Cc2nnnn2CCc2ccccc2)CC1	88	112% (inactive)	88% (inactive)	91.5% (inactive)	93.2% (inactive)	3.56% (inactive)	89.7	93.2	1.51% (inactive)	25.6% (inactive)
CC(=O)Nc1cccc(NC(=O)c2oc3ccccc3c2C)c1	81.5	92.5% (inactive)	81.5% (inactive)	76.8% (inactive)	68.9% (inactive)	-12.4% (inactive)	81.3	68.9	-4.8% (inactive)	-1.43% (inactive)
Brc1ccc(-c2cn3cccnc3n2)cc1	130	97.5% (inactive)	130% (inactive)	86.3% (inactive)	104% (inactive)	6.97% (inactive)	97.1	104	-3.87% (inactive)	0.97% (inactive)
CC1=C(C(=O)Nc2ccccc2)C(c2cccs2)C(C#N)=C(SCC#N)N1 (stereo not given)	104	96.5% (inactive)	104% (inactive)	64% (inactive)	82.8% (inactive)	-13.4% (inactive)	96.2	82.8	-0.4% (inactive)	19.2% (inactive)
CC(=O)c1cccc(NC(=O)N2CCCc3ccccc32)c1	105	104% (inactive)	105% (inactive)	95% (inactive)	93.6% (inactive)	2.88% (inactive)	90.7	93.6	-3.73% (inactive)	3.93% (inactive)
COc1ccc(OC)c(N(CC(=O)N2CCN(c3cc(Cl)ccc3C)CC2)S(C)(=O)=O)c1	100	94% (inactive)	100% (inactive)	78.2% (inactive)	75.9% (inactive)	3.83% (inactive)	72	75.9	-5.53% (inactive)	0.48% (inactive)
COc1ccc(OC)c(S(=O)(=O)N2c3ccccc3CC2C)c1 (stereo not given)	82.5	109% (inactive)	82.5% (inactive)	77.6% (inactive)	89.4% (inactive)	-11.7% (inactive)	101	89.4	-4.86% (inactive)	-3.93% (inactive)
COc1ccc(OC(C)C(=O)N2CC(C)OC(C)C2)cc1 (stereo not given)	100	102% (inactive)	100% (inactive)	97.3% (inactive)	100% (inactive)	-1.02% (inactive)	101	100	-5% (inactive)	0.16% (inactive)
COc1ccc(-c2noc(CN3CCC(Cc4ccccc4)CC3)n2)cc1	94	112% (inactive)	94% (inactive)	87.5% (inactive)	93.5% (inactive)	4.6% (inactive)	88.9	93.5	-4.8% (inactive)	-3.39% (inactive)
COC(=O)c1ccccc1S(=O)(=O)N(CCCN1CCOCC1)Cc1cccs1	111	110% (inactive)	111% (inactive)	91.8% (inactive)	89.2% (inactive)	-0.97% (inactive)	90.2	89.2	-1.45% (inactive)	5.4% (inactive)
CCOc1ccc2cc(C#N)c(SCC(=O)N3CCOCC3)nc2c1	109	81.5% (inactive)	109% (inactive)	87.1% (inactive)	74.6% (inactive)	31.8% (inactive)	42.8	74.6	-6.8% (inactive)	1.94% (inactive)
O=C(O)c1c(Cl)c(Cl)c(Cl)c(Cl)c1C(=O)N1CCOCC1	109	90% (inactive)	109% (inactive)	106% (inactive)	95.7% (inactive)	2.91% (inactive)	92.8	95.7	-5.97% (inactive)	0.16% (inactive)
CC1(C)CC(CCNC(=O)c2ccco2)CC(C)(C)N1	106	92% (inactive)	106% (inactive)	84.2% (inactive)	98.8% (inactive)	2.95% (inactive)	95.8	98.8	-3.73% (inactive)	-4.76% (inactive)
CCOC(=O)c1cccc(NC(=O)CSc2nnc(-c3cccnc3)n2CC)c1	88.5	95% (inactive)	88.5% (inactive)	101% (inactive)	109% (inactive)	13.3% (inactive)	95.2	109	-4.67% (inactive)	0% (inactive)
COc1ccc(S(=O)(=O)N2CN(Cc3ccco3)c3nc4ccccc4nc32)cc1	101	84.5% (inactive)	101% (inactive)	99.2% (inactive)	102% (inactive)	7.69% (inactive)	94.2	102	1.82% (inactive)	1.11% (inactive)
Cc1ccc(NS(=O)(=O)c2cn(C)cn2)cc1	95	88% (inactive)	95% (inactive)	100% (inactive)	92.7% (inactive)	5.86% (inactive)	86.8	92.7	-2.63% (inactive)	2.36% (inactive)
C#CCSc1nnc(-c2ccccc2)c(=O)[nH]1	92.5	91% (inactive)	92.5% (inactive)	89.4% (inactive)	94.7% (inactive)	3.12% (inactive)	91.5	94.7	-3.92% (inactive)	-5.9% (inactive)
Cc1noc(C)c1S(=O)(=O)N1CCCC(C(=O)NCCc2ccc(Cl)cc2)C1 (stereo not given)	89	82% (inactive)	89% (inactive)	98.1% (inactive)	97.1% (inactive)	5.35% (inactive)	91.7	97.1	-5.34% (inactive)	4.76% (inactive)
Cc1ccc(S(=O)(=O)NC(=O)c2cc(C)n(CCCn3ccnc3)c2C)cc1	101	84% (inactive)	101% (inactive)	94.2% (inactive)	90.7% (inactive)	2.88% (inactive)	87.8	90.7	-7.2% (inactive)	0.82% (inactive)
